Laboratory results as given in ChEMBL document CHEMBL1150238, “Podophyllotoxin directly binds a hinge domain in E2 of HPV and inhibits an E2/E7 interaction in vitro” (Bioorg Med Chem, 2008).
Activity calls are given as the source filed them. No cut-off for these calls is given here.

What was measured:
[1] = Cytotoxicity against mouse L210 cells after 48 hrs; type: functional, cell-based; details: L210, 48 h
Outline: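 Cells seeded at 1.0 × 10⁴ per 100 µL and preincubated 24 h at 37 °C, 5% CO2. They were then exposed to graded compound concentrations for 48 h. WST-8 reagent added for 4 h, and absorbance read at 450 nm.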

Regulatory protein E2 [2] = biological target: T1, Regulatory protein E2 (Human papillomavirus type 1a, UniProt P03118); assay: Binding affinity to HPV1a recombinant E2 protein by surface plasmon resonance method
T1 sequence (P03118 whole entry): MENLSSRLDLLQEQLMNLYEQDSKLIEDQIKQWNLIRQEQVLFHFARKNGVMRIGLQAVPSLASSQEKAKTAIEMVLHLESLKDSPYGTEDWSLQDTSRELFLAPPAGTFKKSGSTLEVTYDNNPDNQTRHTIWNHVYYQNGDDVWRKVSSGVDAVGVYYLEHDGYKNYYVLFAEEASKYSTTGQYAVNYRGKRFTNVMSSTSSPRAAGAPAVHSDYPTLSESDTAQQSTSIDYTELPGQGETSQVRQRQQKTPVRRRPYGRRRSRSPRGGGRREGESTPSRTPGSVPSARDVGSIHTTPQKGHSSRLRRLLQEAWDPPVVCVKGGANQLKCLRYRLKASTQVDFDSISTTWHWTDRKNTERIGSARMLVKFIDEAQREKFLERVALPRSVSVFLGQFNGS
Outline: (§1)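 E2 proteins (full-length and HPV 1a domain constructs, FLAG-tagged) expressed in E. coli with 1 mM IPTG induction for 3 h and purified by FPLC. Proteins amine-coupled to sensor chip (EDC/NHS activation, 10 mM acetate pH 4.0–6.0, ethanolamine block). PT flowed at various concentrations in PBS pH 7.4, 0.005% Tween20, 5% glycerol, 5% DMSO, 20–30 µL/min, 25 °C. Reference flow cell subtracted, KD derived; replicates over two times.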

[3] = biological target: T2, Regulatory protein E2 (Human papillomavirus type 1a) (UniProt P03118); assay: Inhibition of HPV1a E2-E7 protein interaction at 250 uM assessed as rate of E2 binding to E7 protein by surface plasmon resonance method; parameters: scale not given: the % may be the effect or the level left
T2 sequence (whole entry): T1 sequence (P03118 whole entry)
Outline: (§2)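 SPR competition format: E2 protein at 0.1 µM was mixed with PT in 5% DMSO and injected at 30 µL/min, 25 °C. Bound E2 amount was compared at 115 s after injection. Buffer alone and PT without E2 served as sensorgram controls.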

Regulatory protein E2 [4] = biological target: T1, Regulatory protein E2; assay: Binding affinity to HPV1a recombinant E2 protein activator domain by surface plasmon resonance assay; outline: as §1
Regulatory protein E2 [5] = biological target: T1, Regulatory protein E2; assay: Binding affinity to HPV1a recombinant E2 protein hinge domain by surface plasmon resonance assay; outline: as §1
Regulatory protein E2 [6] = biological target: T1, Regulatory protein E2; assay: Binding affinity to HPV1a recombinant E2 protein DNA binding domain by surface plasmon resonance assay; outline: as §1
Regulatory protein E2 [7] = biological target: T3, Regulatory protein E2 (human papillomavirus 11, UniProt P04015); assay: Binding affinity to HPV11 recombinant E2 protein by surface plasmon resonance method; outline: as §1
T3 sequence (P04015 whole entry): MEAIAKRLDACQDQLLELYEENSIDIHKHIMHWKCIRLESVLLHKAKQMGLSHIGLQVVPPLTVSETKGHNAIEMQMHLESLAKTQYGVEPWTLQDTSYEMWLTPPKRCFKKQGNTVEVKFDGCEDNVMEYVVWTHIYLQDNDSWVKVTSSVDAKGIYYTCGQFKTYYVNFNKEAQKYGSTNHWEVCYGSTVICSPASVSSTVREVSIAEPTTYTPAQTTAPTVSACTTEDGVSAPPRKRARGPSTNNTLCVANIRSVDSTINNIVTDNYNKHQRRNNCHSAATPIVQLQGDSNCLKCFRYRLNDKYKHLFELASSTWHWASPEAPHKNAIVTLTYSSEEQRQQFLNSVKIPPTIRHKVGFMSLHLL

[8] = biological target: T2, Regulatory protein E2 (Human papillomavirus type 1a); assay: Inhibition of HPV1a E2-E7 protein interaction at 500 uM assessed as rate of E2 binding to E7 protein by surface plasmon resonance method; parameters: scale not given: the % may be the effect or the level left; outline: as §2
Regulatory protein E2 [9] = biological target: T4, Regulatory protein E2 (Human papillomavirus 16, UniProt P03120); assay: Binding affinity to HPV16 recombinant E2 protein by surface plasmon resonance method; outline: as §1
T4 sequence (P03120 whole entry): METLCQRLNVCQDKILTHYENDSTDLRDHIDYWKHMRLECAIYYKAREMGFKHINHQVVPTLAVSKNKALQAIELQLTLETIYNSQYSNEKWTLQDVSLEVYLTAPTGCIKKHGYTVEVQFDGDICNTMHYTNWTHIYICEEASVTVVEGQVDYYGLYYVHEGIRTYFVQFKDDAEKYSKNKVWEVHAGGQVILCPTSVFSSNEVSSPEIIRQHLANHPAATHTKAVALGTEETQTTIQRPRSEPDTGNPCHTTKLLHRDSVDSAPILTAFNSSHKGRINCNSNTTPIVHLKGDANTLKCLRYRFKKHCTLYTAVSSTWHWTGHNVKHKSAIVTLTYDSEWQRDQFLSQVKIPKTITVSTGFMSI

[10] = biological target: T2, Regulatory protein E2 (Human papillomavirus type 1a); assay: Inhibition of HPV1a recombinant E2 protein-DNA interaction by electron mobility shift assay

Row | SMILES | IC50 [1] | Kd (Regulatory protein E2 [2]) | Activity [3] | Kd (Regulatory protein E2 [4]) | Kd (Regulatory protein E2 [5]) | Kd (Regulatory protein E2 [6]) | Kd (Regulatory protein E2 [7]) | Activity [8] | Kd (Regulatory protein E2 [9]) | Activity [10]
1 | COc1cc([C@@H]2c3cc4c(cc3[C@H](OC(=O)CCCCCNC(=O)CCCC[C@@H]3SC[C@@H]5NC(=O)N[C@@H]53)[C@H]3COC(=O)[C@H]23)OCO4)cc(OC)c1OC | 0.4 µM |  |  |  |  |  |  |  |  | 
2 | COc1cc([C@@H]2c3cc4c(cc3[C@@H](O[C@@H]3O[C@@H]5CO[C@@H](C)O[C@H]5[C@H](O)[C@H]3O)[C@H]3COC(=O)[C@H]23)OCO4)cc(OC)c1O [ETOPOSIDE] |  | 210 µM | 82% |  |  |  |  |  |  | 
3 | COc1cc([C@@H]2c3cc4c(cc3[C@H](O)[C@H]3COC(=O)[C@H]23)OCO4)cc(OC)c1OC [PODOFILOX] | 0.007 µM | 24.1 µM | 60.6% | > 400 µM | 1.05 µM | > 400 µM | 20.1 µM | 49.1% | 70.5 µM | inactive
